The values below come from ChEMBL document CHEMBL1126773, “Synthesis, physicochemical properties, and biological evaluation of N-substituted 2-alkyl-3-hydroxy-4(1H)-pyridinones: orally active iron chelators with clinical potential” (J Med Chem, 1993).

Data set [1] is described as follows: Partition coefficient (logD7.4). Type of data set: physicochemical. The note with it: octanol/water, pH 7.4. The method, boiled down:
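Automated filter-probe partitioning between MOPS buffer (50 mM, pH 7.4) and octan-1-ol, each phase pre-equilibrated with the other and purged with nitrogen. UV absorbance was read until stable, then octanol was added in at least 10 aliquots. An estimate came from each addition, giving a mean and standard deviation.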

For another data set, the species on record is Equus caballus. Briefly: Percentage of removal of iron from iron-protein-ferritin. The format is functional. Further details: concentration or dose not given beside the values. In a few lines:
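Horse spleen ferritin (iron cores equivalent to 450 μM) was incubated with chelator (5 mM) in HEPES (0.1 M, pH 7.2) at 37 °C for up to 36 h. Samples were ultrafiltered to separate the Fe(III) complex, and the filtrate absorbance was read (450 nm; concentrations from ε max).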

Data set [2] deals with Serotransferrin (Homo sapiens) (UniProt P02787). In words: Percentage of removal of iron from iron-protein-transferrin. The format is functional. Further details: concentration or dose not given beside the values. In a few lines:
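Human transferrin, Fe(III)-loaded (50 μM), was mixed with chelator (100 μM) in MOPS (0.05 M, pH 7.4, 25 °C) with 25 mM NaHCO3. Absorbance at 400–500 nm was scanned every 2 min for 10 min, then every 5 min up to 3 h.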

A short description of data set [3]: Logarithm of cumulative stability constant was determined.
The species entered for a further data set is Rattus norvegicus. Briefly: Percentage of mobilization of iron in 2 hours from rat hepatocytes. The format is functional, Hepatocyte.
The nature of data set [4]: Percentage of release of lactic dehydrogenase from rat hepatocytes. Type of data set: functional, Hepatocyte. The method, boiled down: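 Primary rat hepatocytes were plated at 1 × 10⁶/dish, pulsed 17 h with human diferric ⁵⁹Fe-transferrin (100 µg/mL), washed, then exposed to chelators in triplicate. LDH was measured in the supernatant at 6 h.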
Data set [5] can be described thus: Acid dissociation constant (pKa2) was determined.
The nature of data set [6]: Acid dissociation constant (pKa1) was determined. Type of data set: physicochemical. The note with it: for pKa: read-out: pKa1. The method, boiled down:
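Simultaneous spectrophotometric/potentiometric titration of the ligand. Temperature held at 22.5 ± 0.1 °C, ionic strength 0.1 with KNO3. pKa values were obtained by global optimization across titrations at several ligand concentrations.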

Sequence of Serotransferrin (Homo sapiens) (P02787 whole entry): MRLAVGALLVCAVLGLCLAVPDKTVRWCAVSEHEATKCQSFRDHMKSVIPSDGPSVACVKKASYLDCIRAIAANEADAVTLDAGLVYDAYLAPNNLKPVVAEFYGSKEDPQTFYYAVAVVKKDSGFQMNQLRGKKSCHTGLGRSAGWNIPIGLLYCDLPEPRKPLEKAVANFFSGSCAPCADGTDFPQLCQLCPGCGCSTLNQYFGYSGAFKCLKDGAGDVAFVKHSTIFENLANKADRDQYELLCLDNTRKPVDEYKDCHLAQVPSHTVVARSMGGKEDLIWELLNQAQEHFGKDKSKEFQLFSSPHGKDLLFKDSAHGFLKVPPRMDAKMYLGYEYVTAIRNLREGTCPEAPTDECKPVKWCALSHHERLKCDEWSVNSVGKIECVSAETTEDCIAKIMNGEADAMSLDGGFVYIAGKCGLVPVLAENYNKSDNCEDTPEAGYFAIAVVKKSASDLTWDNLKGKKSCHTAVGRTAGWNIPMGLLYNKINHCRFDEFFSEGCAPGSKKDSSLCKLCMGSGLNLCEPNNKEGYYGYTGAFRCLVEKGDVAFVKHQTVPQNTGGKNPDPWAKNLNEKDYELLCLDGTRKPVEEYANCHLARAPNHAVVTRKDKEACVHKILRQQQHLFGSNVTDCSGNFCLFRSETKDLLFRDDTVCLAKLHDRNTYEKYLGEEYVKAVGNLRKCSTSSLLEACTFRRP

As to `CCCCCn1ccc(=O)c(O)c1C`, the logD in data set [1] was 1.24. Take `COCCn1ccc(=O)c(O)c1C`: the log distribution coefficient (logD) in data set [1] is -0.409. The Activity in the data set listed under Equus caballus was determined as 28%; in data set [2], 55%. For `CCCCCCCCn1ccc(=O)c(O)c1C`, the logD in data set [1] is 2.88.

In the case of `Cc1c(O)c(=O)ccn1C` [DEFERIPRONE], the log distribution coefficient (logD) in data set [1] is -0.77. Moreover, the Activity in the data set filed under Equus caballus came to 34%; in data set [2] it was 54%. Moreover, the “Log beta3” value in data set [3] is reported as 37.2. On to `Cc1c(O)c(=O)ccn1CCO`, for which the logD in data set [1] is -1.1. Besides, the results for the Activity (in the data set listed under Equus caballus; in data set [2]) were 29% and 47%, respectively. In data set [1], `CCN(C)C(=O)CCn1ccc(=O)c(O)c1C` showed a logD of -0.686.

`CCn1cccc(O)c1=O`: the Activity turned out to be 115% in the data set listed under Rattus norvegicus and 102% in data set [4]. For the same compound, the “Log beta3” value in data set [3] is reported as 32.

On to `CCc1c(O)c(=O)ccn1C`, for which the logD in data set [1] was -0.205. In data set [1], `COCC(C)n1ccc(=O)c(O)c1C` (stereo not drawn) gave a logD of -0.26. Turning to `Cc1c(O)c(=O)ccn1CCCCO`, the logD in data set [1] is -0.742.

For the compound `O/N=C/c1ccccn1`, the Activity (in the data set listed under Rattus norvegicus; in data set [4]) was 108% throughout. Besides, in data set [3], the “Log beta3” value is recorded as 30. For `CNC(=O)CCn1ccc(=O)c(O)c1C`, the logD in data set [1] is -1.1. Compound `Cc1nccc(O)c1O` showed a log distribution coefficient (logD) in data set [1] of -0.495. In addition, the “Log beta3” value in data set [3] is 37.2. Moreover, the pKa worked out at 9.76 in data set [5] (pKa2) and 3.7 in data set [6]. `Cc1c(O)c(=O)ccn1CCC(=O)N(C)C`: in data set [1], the log distribution coefficient (logD) was -1.16. With `CCCNC(=O)CCn1ccc(=O)c(O)c1C`, the logD in data set [1] is -0.396. As for `Cc1c(O)c(=O)ccn1CCN`, the logD in data set [1] is -1.55. Also, the Activity in the data set listed under Equus caballus is 23%; in data set [2], 56%. For the compound `CCc1c(O)c(=O)ccn1CC`, the logD in data set [1] was 0.25.

Regarding `CCCCCCn1ccc(=O)c(O)c1C`, the log distribution coefficient (logD) in data set [1] was 1.9. As to `Cc1c(O)c(=O)ccn1C(C)C`, the logD in data set [1] was 0.0492. The Activity was found to be 26% in the data set filed under Equus caballus and 51% in data set [2].

On to `Cc1c(O)c(=O)ccn1CCCO`, for which the logD in data set [1] is -0.879.

Regarding `Cc1c(O)c(=O)ccn1CCC(=O)NC(C)C`, the log distribution coefficient (logD) in data set [1] was -0.471. For the compound `Cc1c(O)c(=O)ccn1CCCN`, the logD in data set [1] was -2.1.

In data set [1], `CCN(CC)C(=O)CCn1ccc(=O)c(O)c1C` showed a logD of -0.361. On to `CCc1nccc(O)c1O`, for which the logD in data set [1] is 0.0453.

As for `CC(=O)N(O)CCCCCNC(=O)CCC(=O)N(O)CCCCCNC(=O)CCC(=O)N(O)CCCCCN`, the Activity stood at 11% in the data set filed under Equus caballus and 5% in data set [2]. `Oc1ccncc1O` yielded a pKa2 in data set [5] of 9.6. The pKa in data set [5] (pKa2) turned out to be 9.01; in data set [6], 3.34. The compound further came in with a pKa1 in data set [6] of 3.6. `CCCCCCn1ccc(=O)c(O)c1CC`: the logD in data set [1] is 2.28. In data set [1], `CCNC(=O)CCn1ccc(=O)c(O)c1C` gave a logD of -0.818. `CC(=O)NO` [ACETOHYDROXAMIC ACID]: the “Log beta3” value in data set [3] turned out to be 28.3. In data set [5] (pKa2), this compound came in with a pKa of 9.4. For `Cc1c(O)c(=O)ccn1CCCC(=O)O`, the Activity in the data set listed under Equus caballus was 12%; in data set [2], 53%. In the case of `CCOCCCn1ccc(=O)c(O)c1C`, in data set [1], the logD is 0.121. In data set [2], the Activity stood at 49%. The compound `CCc1c(O)c(=O)ccn1C(C)C` showed a log distribution coefficient (logD) in data set [1] of 0.732. `CCOCCCn1ccc(=O)c(O)c1CC` had a logD in data set [1] of 0.716. `CCCn1ccc(=O)c(O)c1CC` had a logD in data set [1] of 0.702. Take `Oc1cccc2cccnc12` [OXYQUINOLINE]: the values for the Activity (in the data set filed under Rattus norvegicus; in data set [4]) were 110% and 260%, respectively. In data set [3], the “Log beta3” value was found to be 37.

Compound `CCc1c(O)c(=O)ccn1CCOC` showed a logD in data set [1] of 0.0414. On to `Oc1ccccc1O` [CATECHOL], for which the “Log beta3” value in data set [3] stood at 44.9. Further, the pKa in data set [5] was 13.3; in data set [6], 9.2.

In data set [1], `CCCCn1ccc(=O)c(O)c1CC` showed a logD of 1.22. As for `CCc1c(O)c(=O)ccn1CCO`, the logD in data set [1] is -0.658.

`CCn1ccc(=O)c(O)c1C` showed a logD in data set [1] of -0.31. Also, the “Log beta3” value in data set [3] was 37.7. The pKa came out at 9.88 in data set [5] (pKa2) and 3.65 in data set [6].

As for `CCCn1ccc(=O)c(O)c1C`, the Activity worked out at 252% in the data set filed under Rattus norvegicus, 28% in the data set listed under Equus caballus, 105% in data set [4] and 52% in data set [2]. The “Log beta3” value in data set [3] stood at 37.7. Further, the pKa in data set [5] (pKa2) was determined as 9.92; in data set [6], 3.62. In data set [1], `CCCCn1ccc(=O)c(O)c1C` gave a logD of 0.703. In addition, the pKa in data set [5] (pKa2) stood at 9.87; in data set [6], 3.62. Further, the Activity in data set [2] is 52%.
